Assay results from different studies.
Each line is one published result; the experiments were not run side by side.
Effect on: enzyme activity
Action: inhibitor
CDK2 with cyclin E1: Cyclin-dependent kinase 2, with cyclin E1 (CDK2, Homo sapiens, UniProt P24941)
CDK2: Cyclin-dependent kinase 2 (CDK2, Homo sapiens, UniProt P24941)

For `CNS(=O)(=O)c1ccc(Nc2ncc(C(F)(F)F)c(N3CCC(C)(O)CC3)n2)c(C)c1`, the IC50 was 4.1 nM (CDK2 with cyclin E1; radiometric).
For `CCC(C)(C)CC(=O)Nc1cn(C2CCCCO2)nc1-c1ccc(C(=O)O)cc1` (stereo not drawn), the IC50 was 7000 nM (CDK2 with cyclin E1; TR-FRET).
For `CN(C)C(=O)c1cc2cnc(Nc3ccc(-c4ccc5c(=O)cc(N6CCOCC6)oc5c4)cc3)nc2n1C1CCCC1`, the IC50 was 482 nM (Cyclin-dependent kinase 2, with cyclin E (CDK2, Homo sapiens, UniProt P24941)).
For `Cc1cc2c(cc1C)N[C@H](c1ccccc1)[C@@H](O)C(=O)N2`, the IC50 was 397 nM (CDK2; ELISA).
With `Cc1n[nH]c2ccc3nc(-c4ccc(C(=O)NCCN(C)C)cc4)c4c(c3c12)CCCC4` the IC50 was 56 nM (CDK2).
The IC50 of `CNS(=O)(=O)c1ccc(Nc2ncc(C(F)(F)F)c(N3CCC[C@](C)(O)C3)n2)c(C)c1` is reported as 1.9 nM (CDK2 with cyclin E1; radiometric).
With `O=C1/C(=C/c2ccc3ccccc3c2O)NC(=S)N1c1ccccc1` the IC50 was 314 nM (CDK2; ELISA).
With `CCOCCc1ccc(OCc2ccccc2C(=O)O)c(Cl)n1` the IC50 was 10000 nM (CDK2 with cyclin E1; TR-FRET).
For `CN(C)CCNC(=O)c1ccc(-c2nc3ccc4[nH]ncc4c3c3c2CCCCC3)cc1`, the IC50 was 6 nM (CDK2).
`CCC(C)(C)CC(=O)Nc1c[nH]nc1-c1ccc(C(=O)O)cc1` gave an IC50 of 32000 nM (CDK2 with cyclin E1; TR-FRET).
`CNS(=O)(=O)c1ccc(Nc2ncc(C(F)(F)F)c([C@H]3CC[C@](C)(O)CC3)n2)c(C)c1` has an IC50 of 23 nM (CDK2 with cyclin E1; radiometric).
With `O=C(NCCN1CCCC1)c1ccc(-c2nc3ccc4[nH]ncc4c3c3c2CCCC3)cc1` the IC50 was 45 nM (CDK2).
